High-throughput results from PubChem BioAssay.
HCT116 PTEN-null: suppresses growth of cells with PTEN deletion. viability, % at 10 µM. HCT116 PTEN-null viability, CellTiter-Glo, 60 h; stronger effect = lower value. AID 827. 1.2% of 140,000 active;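 active = viability at or below a set limit, 4 SD under the median of all tested compounds, cut at about 3.7% in these data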;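 also: PTEN knockout HCT116 line with beta catenin targeted HCT116 as companion control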
HUVEC prolif 384: blocks proliferation of human endothelial cells | 1.1% of 86,000 active | AID 648 | viability, % at 10 µM (by protocol) | HUVEC proliferation, CellTiter-Glo luminescence, 72 h; stronger effect = lower value;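 active = viability at or below 30%; inactive = viability above 30%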
HCT116 bCat-KO: beta-catenin-lacking colon tumor cell growth suppression | HCT116 beta-catenin knockout viability, CellTiter-Glo, 60 h; stronger effect = lower value | viability, % at 10 µM | 1.5% of 140,000 active | AID 818;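 active = viability at or under a set limit, the compound median less 4 SD, cut at about 6% in these data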
H69AR growth 86K: blocks growth of human H69AR lung tumor cells; H69AR lung tumor viability, ATP luminescence, 72 h; stronger effect = lower value; viability, % at 10 µM; 6% of 85,000 active;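 active = viability at or below 40%; inactive = viability above 40%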;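 also: multidrug resistant small cell line overexpressing MRP-1 efflux transporter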
Fibroblast inh: blocks proliferation of human lung fibroblasts | AID 719 | 1.1% of 85,000 active | viability, % at 10 µM | LL 47 human lung fibroblast viability, ATP luminescence; stronger effect = lower value;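 active = viability at or below 50% in the single dose screen; inactive = viability above 50%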;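 also: compound exposure lasted 72 h before the ATP readout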
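Assay system: human lung fibroblast line LL 47, low passage. Input: 1,150 fibroblasts seeded per well. Times: overnight cell rest, 72 h compound treatment at 37 °C. Evaluation: % viability of median cell-only signal. Technique: luminescent ATP detection, CellTiter-Glo. Control set: cell-only wells, no compound.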
A number is an active result; . = inactive; / = no result shown. Many of the other results were omitted from the sample, so hits are more common in it than they were.

SMILES	HCT116 PTEN-null	HUVEC prolif 384	HCT116 bCat-KO	H69AR growth 86K	Fibroblast inh
COc1ccc(-c2nc(C#N)c(NCc3ccccc3Cl)o2)cc1	.	.	.	.	.
N/C(=N\OC(=O)c1ccc2ccccc2c1)c1cccc([N+](=O)[O-])c1	.	/	.	/	/
COc1ccccc1-n1c(CNC(=O)COc2ccccc2)n[nH]c1=S	.	.	.	.	.
Cn1c(C(=O)Nc2ccc3c(c2)OCO3)cc2c(=O)n(C)c3ccccc3c21	.	.	.	31	.
CCOc1ccc(NS(=O)(=O)c2ccc(OCC)c3ncccc23)cc1	.	.	.	16	.
CCCCCCCCCCCCCCCC(O)C(N)CO (stereo not drawn)	1.5	/	1.9	/	/
Cc1ccccc1-c1nc(CN2CCC(C(=O)NC3CCN(Cc4ccccc4)CC3)CC2)c(C)o1	/	9.9	/	22.5	.
COc1ccccc1N1CCN(C2CCN(C(=O)c3cccc(F)c3)CC2)CC1	.	/	.	/	/
Oc1c(C=Nc2cccc3cccnc23)sc2ccccc12	3.8	4.2	3.0	17	42
CSc1nnc(SCC2=NNC(=O)SC2)s1	.	/	.	/	/
Cc1ccc2c(c1)c1c(n2CC(O)Cn2c(C)nc3ccccc32)C(=O)CCC1 (stereo not drawn)	.	.	.	.	.
FC(F)(F)c1nc2ccccc2nc1N/N=C/c1c(Cl)cccc1Cl	.	/	.	/	/
CCCCN1C(=O)Nc2ccccc2S1(=O)=O	.	/	.	/	/
Cc1ccc(-n2nc(C(=O)N3CCN(C)CC3)c3c4ccccc4n(C)c3c2=O)cc1	/	.	/	.	.
COCCNC(=O)c1cccc(Nc2nc(-c3ccccc3)c3cc(Cl)ccc3n2)c1	.	/	.	/	/
CC(C)c1ccc(OCC(=O)NCCO)cc1	.	/	.	/	/
NC(=O)c1ccc(Br)c(S(=O)(=O)N2CCCCC2)c1	.	.	.	.	.
CCCCNC(=O)c1sc(=S)n2c1[nH]c(=O)c1ccccc12	.	.	.	26	.
O=C(Nc1cccnc1)C1(c2ccc(Cl)cc2)CCCC1	.	.	.	.	.
CCOc1ccc2nc(C)cc(Nc3ccc4c(c3)OCCO4)c2c1	0.8	/	0.7	/	/
O=C(Cn1cnc2cc([N+](=O)[O-])ccc2c1=O)NC(c1ccccc1)c1ccccc1	.	/	.	/	/
Cc1ccc(CSCCNC(=O)CSc2ccccc2)cc1	.	/	.	/	/
COc1ccc(N(C(=O)Cc2cccs2)C(C(=O)NC2CCCCC2)c2cccn2C)cc1OC (stereo not drawn)	.	.	.	.	.
CC1CCN(c2ccc(NC(=S)NC(=O)c3ccc(-c4cccc([N+](=O)[O-])c4)o3)cc2)CC1	.	.	.	25	.
N#Cc1ccc(-n2nccc2-c2cnc3n(c2=O)CCS3)cc1	.	.	.	.	.
SMILES	HCT116 PTEN-null	HUVEC prolif 384	HCT116 bCat-KO	H69AR growth 86K	Fibroblast inh
O=C(Cn1ncc(Cl)c(Cl)c1=O)NCC1CCCCC1	1.5	/	1.8	/	/
CCOC(=O)c1sc(NS(=O)(=O)c2ccccc2Cl)nc1C	.	.	.	.	.
O=c1c(-c2nc3ccccc3s2)cccn1Cc1ccc(Cl)c(Cl)c1	.	/	.	/	/
O=S(=O)(NCc1ccccc1)c1ccc(S(=O)(=O)N2CCCCC2)cc1	.	.	.	.	.
Nc1c(S(=O)(=O)c2cccs2)c2nc3ccccc3nc2n1/N=C/c1cccc(O)c1	2.2	4.9	2.7	4.0	.
CC(C)CNC(=O)COC(=O)CNC(=O)c1cc(Cl)cc([N+](=O)[O-])c1	.	/	.	/	/
COc1ccc(Nc2ncc3c(n2)CC(c2ccccc2)CC3=O)cc1 (stereo not drawn)	.	.	.	.	.
CCn1c(Cc2ccc(OC)cc2)nnc1SCC(=O)Nc1cccc(C(=O)OC)c1	0.6	.	0.9	.	48
CCOC(=O)c1cnc(SCC(=O)Nc2ccc(N3CCOCC3)c(Cl)c2)nc1N	.	.	.	.	.
CCC(CC)NC(=O)c1cccc(NC(=O)C(C)C)c1	.	/	.	/	/
CCc1ccc(NC(=O)CCc2nc3cccnc3n2Cc2ccc(OC)cc2)cc1	.	.	.	18.1	44.8
C=CCOC(=O)C1=C(C)NC(SCC(=O)Nc2ccc(C)c(Cl)c2)=C(C#N)C1c1ccco1 (stereo not drawn)	.	.	4.2	7.0	17
O=C(Nc1ccc2nc(-c3ccc(Br)o3)[nH]c2c1)c1cccs1	.	.	.	38	.
CCCCCCn1c(COc2ccccc2F)nnc1SCC(=O)N1c2ccccc2NC(=O)C1(C)C	1.1	.	1.2	0.8	.
O=C(CNc1ccccc1)N/N=C/c1ccc([N+](=O)[O-])o1	.	/	2.6	/	/
c1ccc(-c2nnc(-c3ccccn3)nn2)nc1	/	.	/	.	.
Cc1sc(NC(=O)c2ccco2)c(C(c2cccnc2)N2CCN(C)CC2)c1C (stereo not drawn)	.	.	.	.	.
Cc1c(C(=O)c2no[n+]([O-])c2C(=O)c2cnn(C)c2C)cnn1C	.	.	.	1.8	.
Cc1nc2c(-c3ccccc3)c(C)nn2c(C)c1CCC(=O)NCc1ccco1	.	.	.	.	.
COc1ccc2cc(C(N)=O)/c(=N/NC(=O)c3ccco3)oc2c1	.	/	.	/	/
CCN(C(=O)c1ccnn1C)c1ccccc1	.	/	.	/	/
Cc1ccc2nc(SCC(=O)NNC(=O)c3ccccc3)[nH]c2c1	.	/	.	/	/
COc1cc2c(cc1NC(=O)CSc1nnc(Cc3cccs3)n1Cc1ccco1)oc1ccccc12	.	.	.	37	.
CNC(=O)c1nn(-c2ccc(C)cc2)ccc1=O	.	/	.	/	/
CCOc1cccc(C2c3c(oc4ccccc4c3=O)C(=O)N2c2ccccn2)c1 (stereo not drawn)	.	.	.	.	.
SMILES	HCT116 PTEN-null	HUVEC prolif 384	HCT116 bCat-KO	H69AR growth 86K	Fibroblast inh
CC(COc1ccccc1)N(CCCl)Cc1ccccc1 (stereo not drawn)	.	.	.	1.7	.
CCn1cc(C(=O)OCC(=O)Nc2ccc(S(=O)(=O)N3CCCC3)cc2)c(=O)c2ccc(C)nc21	.	.	.	26	.
O=C(CSc1nc2ccccc2s1)Nc1cc(S(=O)(=O)N2CCOCC2)ccc1O	.	/	.	/	/
Cc1ccc(-c2csc3nc(SCC(N)=O)n(Cc4ccccc4)c(=O)c23)cc1	.	/	.	/	/
Cc1cccc(OCCN2CSC(=S)N(C)C2)c1	.	21	.	1.5	.
O=C(Cn1c2ccccc2c(=O)c2ccccc21)Nc1cccc(F)c1	.	/	.	/	/
N=c1n(CCO)c2ccccc2n1CCOc1ccc(Cl)cc1Cl	1.6	2.1	1.7	20.5	.
O=C(Cn1cc(SCc2cccc(Cl)c2)c2ccccc21)N1CCOCC1	.	/	.	/	/
